# Screening results as filed in PubChem.
# Rpn11 block: Rpn11 (PSMD14) deubiquitinase inhibitors, primary screen, biochemical, fluorescence polarization, uHTS | 26S proteasome non-ATPase regulatory subunit 14 (Homo sapiens), O00487 | human 26S proteasome, Ub4-pepOG fluorescence polarization; 20S core pre-blocked with epoxomicin | inhibition, % at 20 µM | actives 0.59% (n = 360,000);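 active = inhibition at 20 µM, scaled to each plate's controls, above about 33%, limit read from the data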
# HNF4A DNA FP: change in binding of human HNF4A to DNA, primary screen, biochemical, fluorescence polarization, FITC-DNA; actives 0.3% (n = 360,000); activity change, % at 10 µM; 1 h; in the data active = activity change above about 30%, passing the limit was not always enough
# Target sequence (P41235 whole entry, looked up): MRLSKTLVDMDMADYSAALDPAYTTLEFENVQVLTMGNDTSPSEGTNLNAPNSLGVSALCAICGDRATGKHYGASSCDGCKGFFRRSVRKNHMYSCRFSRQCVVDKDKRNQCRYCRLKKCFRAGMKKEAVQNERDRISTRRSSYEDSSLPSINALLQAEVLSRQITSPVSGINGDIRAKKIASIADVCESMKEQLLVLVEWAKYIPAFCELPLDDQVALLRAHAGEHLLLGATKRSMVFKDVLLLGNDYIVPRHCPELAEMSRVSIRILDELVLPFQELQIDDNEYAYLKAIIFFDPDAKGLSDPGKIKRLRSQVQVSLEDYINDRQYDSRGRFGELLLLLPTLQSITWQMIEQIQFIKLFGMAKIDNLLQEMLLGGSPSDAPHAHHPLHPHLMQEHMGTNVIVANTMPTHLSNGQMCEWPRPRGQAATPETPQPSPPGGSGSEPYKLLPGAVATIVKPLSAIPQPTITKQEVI
# IDE inh: human IDE inhibitors in live cells, primary screen, fluorescence polarization, HEK cells, FAbetaB substrate; FAbetaB cleavage; inhibition, % at 5.59 µM; actives 0.41% (n = 320,000); AID 434962, 2010;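 active = percent inhibition above the average of all tested compounds plus 3 SD, set per screening campaign, cut at about 16% in these data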;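 also: IDE supplied by intact live HEK cells; FP after avidin binding of uncleaved biotin substrate so inhibition keeps polarization high; 0% = DMSO wells and 100% = 60 µM reference IDE inhibitor Ii1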
# IDE act: human IDE activators in live cells, primary screen, fluorescence polarization, HEK cells, FAbeta-B substrate; actives 0.073% (n = 340,000); Insulin-degrading enzyme (Homo sapiens), P14735; FAbeta-B cleavage; 0% vehicle, 100% cell-free pure enzyme wells; activation, % at 5.96 µM; AID 493087, 2011;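 active = activation above the mean of all tested compounds plus 3 SD, set per screening campaign, cut at about 17% in these data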
# CSN deneddyl inh: inhibitors of CSN-mediated cullin deneddylation, primary screen, biochemical, fluorescence polarization, uHTS | COP9 signalosome complex subunit 5 (Homo sapiens), Q92905 | Purified CSN, SCF-Nedd8-OG deneddylation | AID 651999, 2013 | inhibition, % at 12.5 µM | actives 0.38% (n = 360,000);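 active = pattern-corrected inhibition above about 35%, with an unprinted fluorescence ratio check between 0.5 and 1.5, limit read from the data, passing the limit was not always enough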;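 also: 0% = enzyme with substrate and 100% = substrate without enzyme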
#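 Test system: Human Csn5 produced in HEK293T cells | Compound: 12.5 µM single point | Times: 90 min, room temperature | Signal: Fluorescence polarization readout | Read-out basis: % inhibition of substrate cleavage by Csn5 | Controls: no-enzyme wells high, enzyme-with-substrate wells low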
# TPT1 inh: Candida albicans TPT1 enzyme inhibitors, primary screen, biochemical, fluorescence polarization; recombinant caTPT1, FP RNA substrate dephosphorylation; inhibition, % at 5 µM; actives 0.81% (n = 300,000); AID 1962, 2009;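 active = inhibition above the mean of all tested compounds plus 3 SD, set per screening campaign, cut at about 24% in these data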;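 also: plate controls were DMSO alone for no effect and ferristatin control at 100 nM for full effect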
# An asterisk follows results filed as active; nt = no result shown. This is a sample that favours compounds with a hit; in the whole collection about 1.7% have one here.
SMILES,Rpn11 block,HNF4A DNA FP,IDE inh,IDE act,CSN deneddyl inh,TPT1 inh
Cc1ccccc1S(=O)(=O)NC(=O)C1(C)CCN1C(=O)Cc1ccccc1Cl (stereo not given),0,4,nt,nt,0,nt
O=C(CN1CCN(C(=O)CNC(=O)c2ccc(N3CCCC3=O)cc2)CC1)Nc1cccc(F)c1,0,1,nt,nt,4,nt
CCN1C(=O)S/C(=C/c2ccc(Sc3nc4ccccc4[nH]3)o2)C1=O,21,102*,5,-3,10,0
CC(/C=C1\SC(=S)N(CCC(=O)Nc2ccccc2O)C1=O)=C\c1ccccc1,nt,47*,-1,2,36*,18
CCCCCNC(=O)C(c1cccc2ccccc12)n1c(=O)c(-c2ccco2)nc2ccccc21 (stereo not given),nt,40*,nt,nt,33,nt
CCCCNc1nc2c(c(=O)[nH]c(=O)n2C)n1CCCc1ccccc1,-5,-1,nt,nt,-3,nt
O=C(NCC(F)(F)F)C1C(=O)Nc2ccccc2C(=O)N1Cc1ccccc1 (stereo not given),nt,2,nt,nt,2,nt
Cc1cccn2cc(-c3ccc(NC(=O)Cc4ccccc4)cc3)nc12,27,40*,-2,3,13,4
Cc1ccc(CC(=O)N2CCN(c3ccc([N+](=O)[O-])cc3)CC2)cc1,-4,4,6,4,3,-3
CCN(CC)S(=O)(=O)c1ccc(N2CC(C(=O)NCc3ccco3)CC2=O)cc1 (stereo not given),-6,-2,nt,nt,1,nt
CC(=Nc1ccccc1)C1=C(O)C(Cc2cccc(F)c2)NC1=O (stereo not given),-4,-1,nt,nt,0,nt
COc1ccc2c(CN3CCN(c4ccccc4F)CC3)cc(=O)oc2c1,-4,-2,nt,nt,100*,nt
NS(=O)(=O)c1ccc(CCNC(=O)c2cccc(S(=O)(=O)N3CCc4ccccc43)c2)cc1,-1,-1,nt,nt,2,nt
N#Cc1c(NC(=O)c2ccccc2Cl)n(Cc2ccccc2)c2nc3ccccc3nc12,55*,73*,-3,-4,74*,17
CCCCNC(=O)c1[nH]c(C)c(C(C)=O)c1C,-4,34*,-2,4,-1,-2
CCN(CCNC(=O)C1CCN(Cc2nc(-c3ccc(Cl)cc3)oc2C)CC1)c1ccccc1,-2,63*,-4,5,-3,0
CCN(CC(=O)Nc1ccc(NC(C)=O)cc1)C(=O)c1cccc(N2C(=O)c3ccccc3C2=O)c1,-1,-2,nt,4,0,nt
CC1(C)N=C(N)N=C(N)N1c1ccc(OCCCOc2ccccc2)c(Cl)c1,5,50*,0,3,2,0
COc1cccc(NC(=O)CCC(=O)NCc2ccco2)c1,4,-2,-5,0,70*,-4
COc1ccc(Cc2nc3ccc(C(=O)N(C)Cc4nccn4C)cc3o2)cc1,4,2,nt,nt,-4,nt
O=C(O)C(Cc1ccccc1)N1C(=O)/C(=C/c2ccccc2)SC1=S (stereo not given),-5,0,-3,2,0,-2
O=C(CCNC(=O)C1CCN(S(=O)(=O)c2ccc(F)cc2)CC1)NCc1ccccn1,7,2,nt,nt,-5,nt
CCC(NC(=O)CSc1nnnn1C1CC1)c1ccc(Br)cc1 (stereo not given),-6,0,0,3,3,nt
Cc1cccc(C(=O)NCCNc2nc3cc(C)c(C)cc3cc2C)c1,0,60*,1,-1,6,2
O=C1NC[C@@H](Cc2ccc(O)cc2)N(CCc2cc(C(F)(F)F)cc(C(F)(F)F)c2)C1=O,nt,-1,nt,nt,98*,nt
SMILES,Rpn11 block,HNF4A DNA FP,IDE inh,IDE act,CSN deneddyl inh,TPT1 inh
CCOC(=O)C(C)Sc1ncc(-c2ccc(Cl)cc2)cn1 (stereo not given),-14,73*,-1,8,2,-3
COCCCN(Cc1cc(OC)c(OC)c(OC)c1)C(=S)Nc1cccc(Cl)c1,0,1,nt,nt,0,nt
N#Cc1ccc(C(=O)N2CCC3CC2c2cc(N4CCCCC4)ccc23)cc1 (stereo not given),5,-3,nt,nt,3,nt
O=C(O)c1cccc(CN2C(=O)c3ccccc3C2=O)c1,-2,-1,-2,3,-2,-5
Cc1ccc(/C=N/c2sc(Cc3ccccc3)c(C)c2C(N)=O)o1,36,27,-4,0,-7,8
COc1ccc(S(=O)(=O)N(C)C[C@@H]2OCc3cnnn3CCCC(=O)N([C@H](C)CO)C[C@@H]2C)cc1,0,2,nt,nt,7,nt
O=C(/C=C/c1cc[n+](CC(=O)c2ccc3cccc4c3c2CC4)cc1)c1ccc2cccc3c2c1CC3,119*,178,6,2,113*,49*
CC(C)C1C(=O)CC(c2ccccc2)NC1c1ccccc1 (stereo not given),1,38*,2,4,1,-3
Cc1ccc(NC(=O)C2CC(=O)N(c3ccc4c5c(cccc35)CC4)C2)cc1 (stereo not given),0,2,10,-7,35*,-3
COc1cc(CN2C(=O)C(CCc3ccccc3)ON=C2c2cnccn2)cc(OC)c1 (stereo not given),2,4,nt,nt,-5,nt
NC1(C#Cc2ccc3oc(=O)c(-n4cc(-c5ccsc5)nn4)cc3c2)CCCCC1,44*,2,1,-1,11,nt
Cc1ccc(-c2nc3ncccn3c2Nc2ccc3c(c2)OCCO3)o1,2,38*,-2,1,-2,-2
COc1ccc(/C=C2\N=C(C(C)(C)C)OC2=O)c(OC)c1,0,-1,-1,12,-1,1
COc1ccc(/C=C2\Oc3ccccc3C2=O)cc1,2,2,6,0,3,nt
CCOC(=O)/C(C#N)=N\Nc1cc(Cl)ccc1OC,10,75*,4,3,24,7
CC(=O)c1ccc2c(c1)N(Cc1ccccc1)C(=O)C(C)S2 (stereo not given),4,2,nt,nt,3,nt
NC(c1ccccc1)c1csc(Nc2ccc(C(F)(F)F)cn2)n1 (stereo not given),-11,5,nt,nt,-2,nt
Cc1noc(C)c1NC(=O)Nc1ccc2c(c1)C(=O)N([C@H](C)CO)C[C@@H](C)[C@@H](CN(C)S(=O)(=O)c1cn(C)cn1)OCCCC[C@H](C)O2,-3,2,nt,nt,2,nt
COc1ccc(CN2C(=O)CCC2(C)c2nnnn2-c2ccc3c(c2)OCCO3)cc1 (stereo not given),nt,0,nt,nt,-3,nt
CC(=O)OC[C@]12CC[C@H]3[C@@](C)(CC[C@H]4C(C)(C)CCC[C@]34C)[C@@H]1C[C@H](C1=CC(=O)O[C@@H]1OC(C)=O)O2,nt,nt,12,nt,nt,nt
CCOC(=O)C1CCCN(C2=NC(=O)/C(=C/c3ccc(OC)cc3)S2)C1 (stereo not given),0,2,2,4,-4,3
CC1CC(C)(C)CC2(C1)NC(=O)N(CC(=O)Nc1ccc3[nH]c(=O)[nH]c3c1)C2=O (stereo not given),6,9,-2,4,73*,nt
CCOC(=O)CCCN(c1[nH]c(C)c(C)c1C#N)S(=O)(=O)c1ccc(C)cc1,8,0,nt,nt,1,nt
